Most compounds without a hit are left out; they make up all but 2.6% or so of the library.
Myeloid diff 2 – compounds promoting myeloid differentiation. 360,000 compounds, 1% hits. calls only at 10 µM. ER-HoxA9 myeloid progenitors, lysozyme-GFP differentiation, flow cytometry. AID 624256;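 active = normalized GFP-positive differentiation at or above the plate's own cutoff, the solvent-only control mean plus 3 SD; inconclusive = no clear call, values can overlap the other calls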;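 note: cells exposed to compound for four days before flow analysis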
SKN-1 inh – inhibitors of C. elegans SKN-1; C. elegans VP596 Pgst-4::GFP/RFP ratio, acrylamide-induced, 24 h; 360,000 compounds, 0.49% hits; AID 624304; inhibition, % at 21.8 µM;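 active = interference check ratio from 0.5 to 1.5 plus GFP to RFP signal ratio inhibition reaching or exceeding a fixed threshold, cut at about 30% in these data, passing the limit was not always enough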
GRK2 inh – human GRK2 inhibition via aptamer displacement | P25098 | bead flow cytometry, FAM-aptamer displacement from GRK2 | inhibition of aptamer binding, % at 10 µM | 330,000 compounds, 0.59% hits | AID 488847;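 active = inhibition of aptamer binding above 40%, roughly 3 SD of noise, on plates passing a quality check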;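 note: median bead fluorescence of bound FAM aptamer so fluorescent compounds give negative values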
Target sequence (P25098 whole entry, looked up): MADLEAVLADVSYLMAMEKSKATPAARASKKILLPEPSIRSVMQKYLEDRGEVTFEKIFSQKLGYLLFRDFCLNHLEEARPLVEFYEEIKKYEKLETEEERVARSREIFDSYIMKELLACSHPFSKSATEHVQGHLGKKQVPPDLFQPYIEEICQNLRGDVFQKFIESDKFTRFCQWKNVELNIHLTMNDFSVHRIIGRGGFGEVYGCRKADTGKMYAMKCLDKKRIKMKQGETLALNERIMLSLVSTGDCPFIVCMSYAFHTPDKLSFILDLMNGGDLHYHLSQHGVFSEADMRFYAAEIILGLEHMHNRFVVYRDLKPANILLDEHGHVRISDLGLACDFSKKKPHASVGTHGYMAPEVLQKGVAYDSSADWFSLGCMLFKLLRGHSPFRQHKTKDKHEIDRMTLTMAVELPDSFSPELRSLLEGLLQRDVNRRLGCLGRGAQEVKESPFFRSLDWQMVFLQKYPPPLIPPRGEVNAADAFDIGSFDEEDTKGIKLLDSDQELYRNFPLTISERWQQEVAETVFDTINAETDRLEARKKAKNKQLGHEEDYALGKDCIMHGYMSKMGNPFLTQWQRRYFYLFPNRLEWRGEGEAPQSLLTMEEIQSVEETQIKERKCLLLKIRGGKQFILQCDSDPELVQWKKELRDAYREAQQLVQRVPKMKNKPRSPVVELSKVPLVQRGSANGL
Rce1 inhib – inhibitors of yeast Ras-converting enzyme; 290,000 compounds, 0.27% hits; yeast membranes, quenched prenylated peptide cleavage fluorescence; AID 2563; calls only;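 active = fall in fluorescence gain of 50% or more versus controls, with final raw signal at or below 3038400; inconclusive = same 50% fall but final raw signal above 3038400; inactive = fall in fluorescence gain under 50%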
T cell HTS – T cell immune modulators affecting CD8 T cell-vesicle binding. 2C CD8+ T cell-vesicle binding, flow cytometry; stronger effect = lower value. response (vesicle binding), % at 7 µM. 330,000 compounds, 0.068% hits;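 active = response, share of CD8 T cells binding vesicles, and their 90th percentile fluorescence all below set limits, cut at about 80% in these data, passing the limit was not always enough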;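 note: values below 100% mean blocked vesicle binding to the CD8+ T cells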
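material = purified 2C TCR transgenic mouse naive CD8+ T cells | controls = Unloaded micro-vesicles (low), QL9 vesicles with 0.7% DMSO (high) | detection = cytometric PE anti-B7-1 and Alexa647 anti-CD8 signals after 1% paraformaldehyde fixation | incubation = binding step 1.5 h, 37 °C, antibody labelling 20 min, ice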
Rin1-Abl PPI inh – blocks binding of human Rin1 to Abl; TR-FRET Rin1/Abl binding, biochemical; inhibition, % at 7.35 µM; 360,000 compounds, 0.4% hits; in the data active = inhibition above about 5%, passing the limit was not always enough
Hits are given with their value; - = inactive; ? = inconclusive; . = no result shown; + = active, no number; ! = not active in a repeat.

SMILES	Myeloid diff 2	SKN-1 inh	GRK2 inh	Rce1 inhib	T cell HTS	Rin1-Abl PPI inh
COc1cc(NCCCC(C)N)c2ncccc2c1 (centres undefined)	-	-	.	-	.	-
O=C(Nc1cccc(OC(F)(F)F)c1)C1Cc2c(-c3ccc4c(c3)OCO4)ccnc2O1 (centres undefined)	-	-	.	.	.	-
Fc1ccc(-n2nnc(-c3cccnc3)n2)cc1	-	56	.	-	.	-
COc1cc(NCCCCC(C)N)c2nccc(C)c2c1 (centres undefined)	-	35.9	.	.	.	-
CCOC(=O)C1=CN(Cc2cccc(F)c2)S(=O)(=O)N(C)C1CCc1ccccc1 (centres undefined)	-	-	-	.	.	-
CCCCCCN1C=CC=C/C1=C/C=C(C#N)C#N	-	-	-	-	-	-
CCOc1cc(/C=C2/C(=O)N(c3ccccc3)N=C2C)ccc1OC(=O)c1cccs1	-	-	-	-	-	12
CCOC(=O)Cn1nc(C)c(NC(=O)c2ccc(Br)o2)c1C	-	-	-	-	-	-
CC(C)NC(=O)C1(C)CCCN1C(=O)c1ccccc1Br (centres undefined)	-	-	.	.	.	-
CC1CCC(NC(=O)c2cccc(S(=O)(=O)NCc3ccccc3)c2)CC1 (centres undefined)	-	-	-	-	-	-
Cc1cnc(NC(=O)c2cc(S(=O)(=O)N(C)C)ccc2N2CCCC2)s1	-	-	-	.	-	-
Cc1ccc(C(=O)Nc2cccc(C(F)(F)F)c2)cc1Nc1cncnc1	+!	-	-	-	-	-
COC(=O)CSc1nnc(-c2ccc(NS(=O)(=O)c3ccccc3)cc2)o1	+	-	-	-	-	-
CC(=O)c1c(N2CCN(C)CC2)[nH]c(-c2ccccc2)nc1=S	+	-	-	-	-	-
CSc1nsc(SCc2ccc(F)cc2)n1	-	60.5	-	-	-	-
COc1ccc(/C=C\c2cc(OC)c(OC)cc2CC[N+](C)(C)C)cc1OC	-	-	-	+	-	-
Clc1ccc(-c2nnn(Cc3nc4ccccc4s3)n2)cc1	-	57	-	-	-	-
NNC(=O)c1oc2nc(-c3cccs3)cc(-c3ccco3)c2c1N	+	-	-	-	-	-
O=C(c1ccco1)N1CCN(C/C=C/c2ccccc2)CC1	-	34.6	-	-	-	-
c1ccc(COc2ncnc3c2ncn3CCCNCc2cccs2)cc1	-	-	.	.	.	-
CC[n+]1c(/C=C2/C=C(C)CC(C)(C)C2)sc2ccc(OC)cc21	+	-	-	-	-	-
CC(C)CC(=O)Nc1ccc2oc(-c3cccnc3)nc2c1	-	-	-	+	-	-
CC(=O)c1ccc2cccc3c2c1N=CN3C	+	-	-	-	-	-
O=C(NC1CCN(C(=S)Nc2ccc(F)cc2)CC1)c1ccco1	-	-	-	-	-	-
COc1ccc(-n2c(Cc3cccn3C)nnc2SCC(=O)Nc2ccc(F)cc2F)cc1	+	-	-	-	-	-
SMILES	Myeloid diff 2	SKN-1 inh	GRK2 inh	Rce1 inhib	T cell HTS	Rin1-Abl PPI inh
CCOC(=O)COc1ccc2c(=O)c(-c3ccccc3)coc2c1	-	-	-	-	-	-
C=CCNc1nc2ccccc2nc1NS(=O)(=O)c1cccs1	-	-	-	-	-	-
Cc1nn2c(NCCN(C)C)c3c(nc2c1-c1ccccc1)CCCC3	-	-	-	+	-	-
CC1CCC/C(=C\Nc2ccccc2C(=O)O)C1=O (centres undefined)	-	-	-	+	-	-
CC(C)(O)C#Cc1ccc(N2C(c3ccsc3)=Cc3ccc(F)cc3C2c2c[nH]c3ccc(C#N)cc23)cc1 (centres undefined)	+	-	.	.	.	.
CC(=O)NC(CC(=O)NNC(=O)c1cccs1)c1ccccc1 (centres undefined)	-	-	-	-	-	-
COC(CNC(=O)c1ccc(CS(=O)(=O)c2ccc(C)cc2)o1)OC	+	-	-	-	-	-
CCc1ccc2[nH]c(=O)c(CN(Cc3ccco3)S(=O)(=O)c3ccc4c(c3)OCCO4)cc2c1	-	-	-	-	-	-
COc1ccc2cc(C(=O)C3CCCN(C(=O)CCc4cnn(C)c4)C3)ccc2c1 (centres undefined)	-	-	-	+	-	-
CC(=O)c1ccc(N2CCN(S(=O)(=O)c3ccc4c5c3CC(=O)N5CC(C)S4)CC2)cc1 (centres undefined)	-	-	-	-	-	-
Cc1cc(C)n2c(nc3ccccc32)c1C(=O)NCc1ccccc1	-	-	-	+	-	-
Cc1oc(-c2ccccc2)nc1C(=O)OCC(=O)NCc1ccc(Cl)cc1	-	-	-	.	-	-
Cc1ccc(-c2cc3nc(C)cc(C)n3n2)cc1	-	-	-	-	-	-
COc1ccccc1-c1cc(NC(C)=O)c2ncc(-c3cccc(C(C)=O)c3)n2c1	-	-	.	.	.	-
CC(=O)Nc1ccc2cc3ccc(NC(C)=O)cc3nc2c1	+	-	-	-	-	-
N#C/C(=C(/O)COC(=O)CSc1ccc(Cl)cc1)c1nc2ccccc2[nH]1	+	-	-	-	-	-
Cc1ccccc1-c1cc(C(=O)NCc2ccco2)nn1CC1CC(c2cccc([N+](=O)[O-])c2)=NO1 (centres undefined)	-	-	-	.	-	-
COc1ccc(N2CCN(C(=O)NCc3cccc(OC)c3)CC2)cc1	-	-	-	-	-	-
Cc1ccc(-n2cc(CN3CCN(C(=O)c4ncn[nH]4)CC3)c(-c3ccc(F)cc3)n2)cc1	-	-	-	-	-	-
Cc1ccc(/C=C2/NC(=O)N(Cc3ccccc3)C2=O)s1	-	-	-	-	-	-
COc1cccc(/C=C2\CC(C)Cc3c2nc2ccccc2c3C(=O)O)c1OC (centres undefined)	-	40	-	-	-	-
Cc1ccc(C)c2[nH]c(=O)c(CN(Cc3ccco3)S(=O)(=O)c3ccc4c(c3)OCCO4)cc12	+	-	-	-	-	-
N#CC1=C(N)Oc2c(ccc3cccnc23)C1c1cccnc1 (centres undefined)	?	-	-	-	-	-
Cc1ccc(N2C(N)=NC(N)=NC2(C)C)c(C)c1	?	-	-	-	-	-
CCN(C[C@H]1N[C@@](CC)(C(=O)OC)[C@H]2C(=O)N(Cc3ccccc3)C(=O)[C@@H]12)C(=O)Nc1ccc(OC)cc1	+	-	-	.	-	-
COc1cccc(NC(=O)CN2CCc3ccccc3C2)c1	-	35	-	-	-	-
CCC(CO)NC1=C([N+](=O)[O-])C(=O)CC(C)(C)C1 (centres undefined)	-	-	-	-	-	-
COc1ccc(/C=N/NC(=O)CNC(=O)/C=C/c2ccccc2OC)cc1	+	-	-	-	-	-
COC(=O)CCCCC1SCC2NC(=O)NC21O (centres undefined)	.	-	-	-	-	87
Cc1ccc(-c2cc(C)nc3ncnn23)cc1	-	-	-	-	-	-

Screening results deposited in PubChem by several laboratories.
